Measured values as given in ChEMBL document CHEMBL5058577, “EUbOPEN Chemogenomics Library 2 (Multiplex)” (2022).

Tested on: Fibroblast
Experiment: Multiplex assay against human fibroblast
Assay type: toxicity, cell-based
Method in brief: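 At seeding, live cells were stained with Hoechst33342, BioTracker Green Microtubule Cytoskeleton Dye, MitoTracker Red and Annexin V Alexa Fluor 680. After compound addition they were imaged on a CQ1 microscope at 37°C and 5% CO2, and CellPathfinder machine-learning gating sorted them into Hoechst high-intensity objects or normal cells, with normal cells further split into healthy, pyknosed or fragmented nuclei and pyknosed cells into mitotic or apoptotic. Tubulin, mitochondrial-mass and membrane-permeability phenotypes are given as per cents of cells with healthy nuclei.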

[1] = 12 h, 1 µM, compound concentration 1 uM, replicate 1
[2] = 12 h, 1 µM, compound concentration 1 uM, replicate 2
[3] = 12 h, 10 µM, compound concentration 10 uM, replicate 1
[4] = 12 h, 10 µM, compound concentration 10 uM, replicate 2
[5] = 24 h, 1 µM, compound concentration 1 uM, replicate 1
[6] = 24 h, 1 µM, compound concentration 1 uM, replicate 2
[7] = 24 h, 10 µM, compound concentration 10 uM, replicate 1
[8] = 24 h, 10 µM, compound concentration 10 uM, replicate 2
[9] = 48 h, 1 µM, compound concentration 1 uM, replicate 1
[10] = 48 h, 1 µM, compound concentration 1 uM, replicate 2
[11] = 48 h, 10 µM, compound concentration 10 uM, replicate 1
[12] = 48 h, 10 µM, compound concentration 10 uM, replicate 2

**Q.** Which “Population Apoptotic (%)” value [1] does the source give for `CC[C@@H](C)Nc1nc(C)nc2c(-c3ccc(OC)nc3C)c(C)nn12` [PEXACERFONT] here?
**A.** 40%

**Q.** And the “Population Fragmented Nuclei (%)” value [1]?
**A.** 12%

**Q.** What about the “Population Healthy Nuclei (%)” value [1] of the same molecule?
**A.** 66%

**Q.** What about the “Population Hoechst High Intensity Objects (%)” value [1] of the same molecule?
**A.** 1%

**Q.** And the “Population Membrane Permeable-Phenotype (%)” value [1]?
**A.** 2%

**Q.** And the “Population Mitochondria Different-Phenotype (%)” value [1]?
**A.** 4%

**Q.** And the “Population Mitotic Cells (%)” value [1]?
**A.** 60%

**Q.** And the “Population Normal (%)” value [1]?
**A.** 98%

**Q.** What about the “Population Pyknosed Nuclei (%)” value [1] of the same molecule?
**A.** 20%

**Q.** What about the “Population Tubulin-Different-Phenotype (%)” value [1] of the same molecule?
**A.** 35%

**Q.** And the “Total Cell Count” value [1]?
**A.** 147

**Q.** What about the “Population Apoptotic (%)” value [2] of the same molecule?
**A.** 25%

**Q.** What about the “Population Fragmented Nuclei (%)” value [2] of the same molecule?
**A.** 32%

**Q.** What about the “Population Healthy Nuclei (%)” value [2] of the same molecule?
**A.** 44%

**Q.** What about the “Population Hoechst High Intensity Objects (%)” value [2] of the same molecule?
**A.** 2%

**Q.** What about the “Population Membrane Permeable-Phenotype (%)” value [2] of the same molecule?
**A.** 15%

**Q.** What about the “Population Mitotic Cells (%)” value [2] of the same molecule?
**A.** 75%

**Q.** What about the “Population Normal (%)” value [2] of the same molecule?
**A.** 97%

**Q.** And the “Population Pyknosed Nuclei (%)” value [2]?
**A.** 24%

**Q.** What about the “Population Tubulin-Different-Phenotype (%)” value [2] of the same molecule?
**A.** 65%

**Q.** And the “Total Cell Count” value [2]?
**A.** 103

**Q.** What about the “Population Apoptotic (%)” value [3] of the same molecule?
**A.** 43%

**Q.** What about the “Population Fragmented Nuclei (%)” value [3] of the same molecule?
**A.** 15%

**Q.** And the “Population Healthy Nuclei (%)” value [3]?
**A.** 55%

**Q.** What about the “Population Hoechst High Intensity Objects (%)” value [3] of the same molecule?
**A.** 2%

**Q.** What about the “Population Membrane Permeable-Phenotype (%)” value [3] of the same molecule?
**A.** 0%

**Q.** And the “Population Mitochondria Different-Phenotype (%)” value [3]?
**A.** 19%

**Q.** And the “Population Mitotic Cells (%)” value [3]?
**A.** 56%

**Q.** And the “Population Normal (%)” value [3]?
**A.** 97%

**Q.** What about the “Population Pyknosed Nuclei (%)” value [3] of the same molecule?
**A.** 29%

**Q.** What about the “Population Tubulin-Different-Phenotype (%)” value [3] of the same molecule?
**A.** 62%

**Q.** And the “Total Cell Count” value [3]?
**A.** 143

**Q.** And the “Population Apoptotic (%)” value [4]?
**A.** 38%

**Q.** What about the “Population Fragmented Nuclei (%)” value [4] of the same molecule?
**A.** 21%

**Q.** What about the “Population Healthy Nuclei (%)” value [4] of the same molecule?
**A.** 40%

**Q.** What about the “Population Hoechst High Intensity Objects (%)” value [4] of the same molecule?
**A.** 8%

**Q.** And the “Population Membrane Permeable-Phenotype (%)” value [4]?
**A.** 7%

**Q.** And the “Population Mitochondria Different-Phenotype (%)” value [4]?
**A.** 9%

**Q.** And the “Population Mitotic Cells (%)” value [4]?
**A.** 61%

**Q.** What about the “Population Normal (%)” value [4] of the same molecule?
**A.** 91%

**Q.** What about the “Population Pyknosed Nuclei (%)” value [4] of the same molecule?
**A.** 38%

**Q.** What about the “Population Tubulin-Different-Phenotype (%)” value [4] of the same molecule?
**A.** 68%

**Q.** What about the “Total Cell Count” value [4] of the same molecule?
**A.** 147

**Q.** And the “Population Apoptotic (%)” value [5]?
**A.** 52%

**Q.** And the “Population Fragmented Nuclei (%)” value [5]?
**A.** 16%

**Q.** And the “Population Healthy Nuclei (%)” value [5]?
**A.** 70%

**Q.** What about the “Population Hoechst High Intensity Objects (%)” value [5] of the same molecule?
**A.** 1%

**Q.** What about the “Population Membrane Permeable-Phenotype (%)” value [5] of the same molecule?
**A.** 0%

**Q.** And the “Population Mitochondria Different-Phenotype (%)” value [5]?
**A.** 3%

**Q.** What about the “Population Mitotic Cells (%)” value [5] of the same molecule?
**A.** 47%

**Q.** What about the “Population Normal (%)” value [5] of the same molecule?
**A.** 98%

**Q.** And the “Population Pyknosed Nuclei (%)” value [5]?
**A.** 13%

**Q.** And the “Population Tubulin-Different-Phenotype (%)” value [5]?
**A.** 38%

**Q.** What about the “Total Cell Count” value [5] of the same molecule?
**A.** 157

**Q.** What about the “Population Apoptotic (%)” value [6] of the same molecule?
**A.** 47%

**Q.** What about the “Population Fragmented Nuclei (%)” value [6] of the same molecule?
**A.** 35%

**Q.** And the “Population Healthy Nuclei (%)” value [6]?
**A.** 42%

**Q.** What about the “Population Hoechst High Intensity Objects (%)” value [6] of the same molecule?
**A.** 3%

**Q.** And the “Population Membrane Permeable-Phenotype (%)” value [6]?
**A.** 20%

**Q.** And the “Population Mitochondria Different-Phenotype (%)” value [6]?
**A.** 2%

**Q.** What about the “Population Mitotic Cells (%)” value [6] of the same molecule?
**A.** 52%

**Q.** What about the “Population Normal (%)” value [6] of the same molecule?
**A.** 96%

**Q.** What about the “Population Pyknosed Nuclei (%)” value [6] of the same molecule?
**A.** 22%

**Q.** And the “Population Tubulin-Different-Phenotype (%)” value [6]?
**A.** 61%

**Q.** What about the “Total Cell Count” value [6] of the same molecule?
**A.** 108

**Q.** What about the “Population Apoptotic (%)” value [7] of the same molecule?
**A.** 37%

**Q.** And the “Population Fragmented Nuclei (%)” value [7]?
**A.** 16%

**Q.** And the “Population Healthy Nuclei (%)” value [7]?
**A.** 56%

**Q.** What about the “Population Hoechst High Intensity Objects (%)” value [7] of the same molecule?
**A.** 1%

**Q.** What about the “Population Membrane Permeable-Phenotype (%)” value [7] of the same molecule?
**A.** 2%

**Q.** And the “Population Mitochondria Different-Phenotype (%)” value [7]?
**A.** 10%

**Q.** And the “Population Mitotic Cells (%)” value [7]?
**A.** 62%

**Q.** And the “Population Normal (%)” value [7]?
**A.** 98%

**Q.** And the “Population Pyknosed Nuclei (%)” value [7]?
**A.** 27%

**Q.** What about the “Population Tubulin-Different-Phenotype (%)” value [7] of the same molecule?
**A.** 68%

**Q.** What about the “Total Cell Count” value [7] of the same molecule?
**A.** 139

**Q.** What about the “Population Apoptotic (%)” value [8] of the same molecule?
**A.** 38%

**Q.** What about the “Population Fragmented Nuclei (%)” value [8] of the same molecule?
**A.** 18%

**Q.** And the “Population Healthy Nuclei (%)” value [8]?
**A.** 47%

**Q.** What about the “Population Hoechst High Intensity Objects (%)” value [8] of the same molecule?
**A.** 7%

**Q.** What about the “Population Membrane Permeable-Phenotype (%)” value [8] of the same molecule?
**A.** 20%

**Q.** And the “Population Mitochondria Different-Phenotype (%)” value [8]?
**A.** 6%

**Q.** And the “Population Mitotic Cells (%)” value [8]?
**A.** 61%

**Q.** What about the “Population Normal (%)” value [8] of the same molecule?
**A.** 92%

**Q.** And the “Population Pyknosed Nuclei (%)” value [8]?
**A.** 33%

**Q.** What about the “Population Tubulin-Different-Phenotype (%)” value [8] of the same molecule?
**A.** 76%

**Q.** And the “Total Cell Count” value [8]?
**A.** 143

**Q.** What about the “Population Apoptotic (%)” value [9] of the same molecule?
**A.** 54%

**Q.** What about the “Population Fragmented Nuclei (%)” value [9] of the same molecule?
**A.** 15%

**Q.** And the “Population Healthy Nuclei (%)” value [9]?
**A.** 69%

**Q.** And the “Population Hoechst High Intensity Objects (%)” value [9]?
**A.** 8%

**Q.** What about the “Population Membrane Permeable-Phenotype (%)” value [9] of the same molecule?
**A.** 1%

**Q.** What about the “Population Mitochondria Different-Phenotype (%)” value [9] of the same molecule?
**A.** 0%

**Q.** And the “Population Mitotic Cells (%)” value [9]?
**A.** 45%

**Q.** What about the “Population Normal (%)” value [9] of the same molecule?
**A.** 91%

**Q.** What about the “Population Pyknosed Nuclei (%)” value [9] of the same molecule?
**A.** 15%

**Q.** And the “Population Tubulin-Different-Phenotype (%)” value [9]?
**A.** 30%

**Q.** And the “Total Cell Count” value [9]?
**A.** 160

**Q.** What about the “Population Apoptotic (%)” value [10] of the same molecule?
**A.** 25%

**Q.** And the “Population Fragmented Nuclei (%)” value [10]?
**A.** 40%

**Q.** And the “Population Healthy Nuclei (%)” value [10]?
**A.** 45%

**Q.** And the “Population Hoechst High Intensity Objects (%)” value [10]?
**A.** 1%

**Q.** And the “Population Membrane Permeable-Phenotype (%)” value [10]?
**A.** 26%

**Q.** What about the “Population Mitochondria Different-Phenotype (%)” value [10] of the same molecule?
**A.** 4%

**Q.** And the “Population Mitotic Cells (%)” value [10]?
**A.** 75%

**Q.** And the “Population Normal (%)” value [10]?
**A.** 98%

**Q.** And the “Population Pyknosed Nuclei (%)” value [10]?
**A.** 14%

**Q.** What about the “Population Tubulin-Different-Phenotype (%)” value [10] of the same molecule?
**A.** 52%

**Q.** And the “Total Cell Count” value [10]?
**A.** 113

**Q.** And the “Population Apoptotic (%)” value [11]?
**A.** 87%

**Q.** And the “Population Fragmented Nuclei (%)” value [11]?
**A.** 23%

**Q.** What about the “Population Healthy Nuclei (%)” value [11] of the same molecule?
**A.** 53%

**Q.** What about the “Population Hoechst High Intensity Objects (%)” value [11] of the same molecule?
**A.** 3%

**Q.** What about the “Population Membrane Permeable-Phenotype (%)” value [11] of the same molecule?
**A.** 0%

**Q.** What about the “Population Mitochondria Different-Phenotype (%)” value [11] of the same molecule?
**A.** 14%

**Q.** And the “Population Mitotic Cells (%)” value [11]?
**A.** 12%

**Q.** And the “Population Normal (%)” value [11]?
**A.** 96%

**Q.** What about the “Population Pyknosed Nuclei (%)” value [11] of the same molecule?
**A.** 22%

**Q.** And the “Population Tubulin-Different-Phenotype (%)” value [11]?
**A.** 62%

**Q.** What about the “Total Cell Count” value [11] of the same molecule?
**A.** 144

**Q.** And the “Population Apoptotic (%)” value [12]?
**A.** 52%

**Q.** And the “Population Fragmented Nuclei (%)” value [12]?
**A.** 32%

**Q.** And the “Population Healthy Nuclei (%)” value [12]?
**A.** 50%

**Q.** And the “Population Hoechst High Intensity Objects (%)” value [12]?
**A.** 4%

**Q.** What about the “Population Membrane Permeable-Phenotype (%)” value [12] of the same molecule?
**A.** 12%

**Q.** And the “Population Mitochondria Different-Phenotype (%)” value [12]?
**A.** 9%

**Q.** And the “Population Mitotic Cells (%)” value [12]?
**A.** 47%

**Q.** And the “Population Normal (%)” value [12]?
**A.** 95%

**Q.** And the “Population Pyknosed Nuclei (%)” value [12]?
**A.** 16%

**Q.** What about the “Population Tubulin-Different-Phenotype (%)” value [12] of the same molecule?
**A.** 76%

**Q.** What about the “Total Cell Count” value [12] of the same molecule?
**A.** 134
